In ChEMBL document CHEMBL1914369, “Introduction of an electron withdrawing group on the hydroxyphenylnaphthol scaffold improves the potency of 17β-hydroxysteroid dehydrogenase type 2 (17β-HSD2) inhibitors” (J Med Chem, 2011):

Experiments:
[1] = target: T1, Estrogen receptor (Homo sapiens) (UniProt P03372); assay: Displacement of [3H]E2 from human recombinant ERalpha by liquid scintillation counting relative to E2
T1 sequence (whole entry): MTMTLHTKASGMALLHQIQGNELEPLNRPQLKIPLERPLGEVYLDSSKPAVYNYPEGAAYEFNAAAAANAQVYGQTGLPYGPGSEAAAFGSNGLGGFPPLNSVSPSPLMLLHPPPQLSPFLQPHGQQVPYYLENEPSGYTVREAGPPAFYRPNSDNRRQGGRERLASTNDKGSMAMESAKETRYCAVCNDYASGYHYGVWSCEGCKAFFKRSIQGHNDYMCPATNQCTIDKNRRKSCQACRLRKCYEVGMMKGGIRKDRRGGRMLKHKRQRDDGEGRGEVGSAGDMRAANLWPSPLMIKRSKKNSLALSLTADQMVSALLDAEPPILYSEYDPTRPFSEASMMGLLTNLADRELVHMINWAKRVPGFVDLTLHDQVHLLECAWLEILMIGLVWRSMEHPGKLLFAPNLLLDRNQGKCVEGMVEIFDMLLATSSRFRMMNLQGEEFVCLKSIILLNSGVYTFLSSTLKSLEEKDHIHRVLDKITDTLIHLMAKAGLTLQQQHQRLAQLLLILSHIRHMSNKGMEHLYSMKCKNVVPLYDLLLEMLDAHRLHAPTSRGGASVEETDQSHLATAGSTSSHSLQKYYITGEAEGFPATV
How it was run: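 Recombinant human receptor ([…]) incubated with [3H]E2 (10 nM) plus test compound, 1 h, room temperature; DMSO 5% final. Nonspecific binding with diethylstilbestrol 10 μM. Bound complexes captured on hydroxyapatite, washed, counted by scintillation.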

[2] = target: T2, Peroxisomal multifunctional enzyme type 2 (Homo sapiens) (UniProt P51659); assay: Inhibition of human 17beta-HSD4 expressed in Escherichia coli assessed as radiolabeled E1 formation using [6,7-3H]E2 as substrate at 1 uM by scintillation counting
T2 sequence (whole entry): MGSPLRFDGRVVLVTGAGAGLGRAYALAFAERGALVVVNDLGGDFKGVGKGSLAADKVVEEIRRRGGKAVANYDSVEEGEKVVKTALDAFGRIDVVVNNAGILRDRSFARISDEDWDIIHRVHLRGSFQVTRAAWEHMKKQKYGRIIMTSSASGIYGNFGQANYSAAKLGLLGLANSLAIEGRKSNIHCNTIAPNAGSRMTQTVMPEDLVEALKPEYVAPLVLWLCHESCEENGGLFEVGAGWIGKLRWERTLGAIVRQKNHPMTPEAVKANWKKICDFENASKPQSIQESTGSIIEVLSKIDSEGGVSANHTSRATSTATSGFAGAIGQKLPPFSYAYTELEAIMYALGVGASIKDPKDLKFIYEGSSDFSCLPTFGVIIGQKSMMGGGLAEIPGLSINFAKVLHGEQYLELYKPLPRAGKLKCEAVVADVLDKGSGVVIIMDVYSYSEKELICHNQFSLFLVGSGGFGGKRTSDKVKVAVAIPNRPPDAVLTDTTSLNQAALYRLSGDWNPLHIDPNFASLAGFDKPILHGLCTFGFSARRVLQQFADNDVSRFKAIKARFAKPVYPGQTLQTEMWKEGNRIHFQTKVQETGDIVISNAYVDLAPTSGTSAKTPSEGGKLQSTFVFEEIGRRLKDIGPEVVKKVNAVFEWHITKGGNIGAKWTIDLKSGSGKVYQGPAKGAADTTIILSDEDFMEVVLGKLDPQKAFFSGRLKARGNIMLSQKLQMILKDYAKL

Relative binding affinity (% of E2) [1]: < 0.1% | inhibition [2]: 40%
Compound: Oc1ccc(-c2ccc3c(O)cccc3c2)cc1C(F)(F)F
